Tests used:
Cytochrome P450 2B6 = target: T1, Cytochrome P450 2B6 (Homo sapiens, UniProt P20813); experiment: Drug metabolism in human recombinant CYP2B6 mediated oxidative metabolism at 10 uM; assay type: ADME; conditions: recombinant enzyme
T1 sequence (P20813 whole entry): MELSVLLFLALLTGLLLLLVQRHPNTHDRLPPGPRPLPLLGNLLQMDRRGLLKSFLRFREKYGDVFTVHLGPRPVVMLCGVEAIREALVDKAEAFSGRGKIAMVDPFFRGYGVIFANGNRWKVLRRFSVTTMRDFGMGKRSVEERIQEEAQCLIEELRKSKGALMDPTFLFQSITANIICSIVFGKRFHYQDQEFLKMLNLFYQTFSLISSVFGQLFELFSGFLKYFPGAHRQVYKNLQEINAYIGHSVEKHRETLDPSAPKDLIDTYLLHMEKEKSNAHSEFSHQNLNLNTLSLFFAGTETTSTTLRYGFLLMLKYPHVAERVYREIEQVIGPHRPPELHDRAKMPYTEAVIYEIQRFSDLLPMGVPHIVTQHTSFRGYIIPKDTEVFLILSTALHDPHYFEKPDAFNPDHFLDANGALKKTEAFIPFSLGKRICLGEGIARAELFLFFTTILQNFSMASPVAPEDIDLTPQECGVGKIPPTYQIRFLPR
Method in brief: (§1)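 Recombinant human P450 at 50 nM incubated with 10 µM Rh2 and 2 mM NADPH in 100 mM potassium phosphate pH 7.4, 37°C, 60 min; ice-cold acetonitrile stop; duplicates; metabolites detected by LC/ion-trap MSn.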

Cytochrome P450 1A2 = target: T2, Cytochrome P450 1A2 (Homo sapiens, UniProt P05177); experiment: Drug metabolism in human recombinant CYP1A2 mediated oxidative metabolism at 10 uM; assay type: ADME; conditions: recombinant enzyme; method in brief: as §1
T2 sequence (P05177 whole entry): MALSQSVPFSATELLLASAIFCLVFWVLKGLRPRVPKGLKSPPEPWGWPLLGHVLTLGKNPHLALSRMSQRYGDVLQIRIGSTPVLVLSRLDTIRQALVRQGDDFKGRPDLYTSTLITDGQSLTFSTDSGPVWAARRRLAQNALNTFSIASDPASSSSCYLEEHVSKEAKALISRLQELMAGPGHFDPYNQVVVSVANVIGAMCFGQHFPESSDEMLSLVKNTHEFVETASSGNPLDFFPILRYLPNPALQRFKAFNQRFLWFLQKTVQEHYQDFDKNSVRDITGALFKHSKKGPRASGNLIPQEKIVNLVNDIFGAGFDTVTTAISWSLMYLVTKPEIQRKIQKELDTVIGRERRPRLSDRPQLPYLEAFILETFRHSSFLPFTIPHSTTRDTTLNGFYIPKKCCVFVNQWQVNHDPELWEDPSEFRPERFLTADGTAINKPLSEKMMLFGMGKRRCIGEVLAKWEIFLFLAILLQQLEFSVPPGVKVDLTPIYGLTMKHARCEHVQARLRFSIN

[1] = Drug excretion in rat urine at 50 mg/kg, po; assay type: ADME, organism-based; set-up: dose 50 mg/kg, route oral; conditions: in vivo
Liver microsome [2] = experiment: Drug metabolism in human liver microsomes assessed as oxidative metabolism at 10 uM in presence of 60 uM chlormethiazole CYP2E1 inhibitor; assay type: ADME
Method in brief: (§2)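 Pooled human liver microsomes (1 mg/ml, mixed-gender, 50 donors), 10 µM Rh2, 2 mM NADPH and selective inhibitor in 100 mM potassium phosphate pH 7.4; 37°C, 60 min; ice-cold acetonitrile stop; uninhibited controls; duplicates; formation of M1-2, M1-3 and M1-4+M1-5 quantified by LC/ion-trap MSn.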

[3] = Drug metabolism in cynomolgus monkey liver microsomes assessed as (24S,25)-epoxydamma-rane-12,20-diol-3-beta-D-glucopyranoside formation at 10 uM after 1 hr by LC/MS analysis in presence of GSH; assay type: ADME, Macaca fascicularis
Method in brief: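 Male cynomolgus monkey liver microsomes (1 mg/ml) with 10 µM Rh2, 2 mM GSH and 2 mM NADPH in 100 mM potassium phosphate pH 7.4, 37°C, 60 min after 3 min preincubation; microsomes start reaction; ice-cold acetonitrile stop; no-NADPH controls; duplicates; LC/ion-trap MSn detection.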

Liver microsome [4] = experiment: Drug metabolism in human liver microsomes assessed as oxidative metabolism at 10 uM in presence of 1 uM sulfaphenazole CYP2C9 inhibitor; assay type: ADME; method in brief: as §2
Cytochrome P450 2C9 = Cytochrome P450 2C9 (Homo sapiens, UniProt P11712); experiment: Drug metabolism in human recombinant CYP2C9 mediated oxidative metabolism at 10 uM; assay type: ADME; conditions: recombinant enzyme; method in brief: as §1
Sequence of Cytochrome P450 2C9 (P11712 whole entry): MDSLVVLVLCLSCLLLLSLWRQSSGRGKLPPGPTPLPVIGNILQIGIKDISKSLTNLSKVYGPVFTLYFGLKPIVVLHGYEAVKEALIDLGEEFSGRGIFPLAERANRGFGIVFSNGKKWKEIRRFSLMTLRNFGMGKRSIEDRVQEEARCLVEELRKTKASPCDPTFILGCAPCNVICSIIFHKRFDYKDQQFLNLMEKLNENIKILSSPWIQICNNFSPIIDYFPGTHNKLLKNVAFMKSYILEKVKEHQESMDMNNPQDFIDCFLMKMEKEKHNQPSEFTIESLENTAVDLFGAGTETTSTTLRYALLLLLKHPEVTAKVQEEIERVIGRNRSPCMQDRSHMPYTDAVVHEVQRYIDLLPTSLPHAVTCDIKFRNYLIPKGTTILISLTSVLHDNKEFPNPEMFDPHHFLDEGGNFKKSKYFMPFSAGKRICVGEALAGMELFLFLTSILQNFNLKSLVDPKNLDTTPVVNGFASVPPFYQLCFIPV

Cytochrome P450 2C8 = target: T3, Cytochrome P450 2C8 (Homo sapiens, UniProt P10632); experiment: Drug metabolism in human recombinant CYP2C8 mediated oxidative metabolism at 10 uM; assay type: ADME; conditions: recombinant enzyme; method in brief: as §1
T3 sequence (P10632 whole entry): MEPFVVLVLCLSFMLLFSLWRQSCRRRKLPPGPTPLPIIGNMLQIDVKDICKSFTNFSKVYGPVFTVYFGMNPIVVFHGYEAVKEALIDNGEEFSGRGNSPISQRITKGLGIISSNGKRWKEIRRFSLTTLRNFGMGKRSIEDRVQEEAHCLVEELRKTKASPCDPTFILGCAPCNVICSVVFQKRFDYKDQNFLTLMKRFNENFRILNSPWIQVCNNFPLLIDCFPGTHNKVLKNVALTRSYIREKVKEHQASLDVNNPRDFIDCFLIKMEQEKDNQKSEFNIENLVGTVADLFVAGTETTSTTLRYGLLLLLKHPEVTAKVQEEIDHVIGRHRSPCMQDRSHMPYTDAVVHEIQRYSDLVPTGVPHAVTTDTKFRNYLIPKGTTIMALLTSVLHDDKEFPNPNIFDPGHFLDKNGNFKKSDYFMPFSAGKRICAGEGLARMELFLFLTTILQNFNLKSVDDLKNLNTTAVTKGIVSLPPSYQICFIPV

Cytochrome P450 2C19 = Cytochrome P450 2C19 (Homo sapiens, UniProt P33261); experiment: Drug metabolism in human recombinant CYP2C19 mediated oxidative metabolism at 10 uM; assay type: ADME; conditions: recombinant enzyme; method in brief: as §1
Sequence of Cytochrome P450 2C19 (P33261 whole entry): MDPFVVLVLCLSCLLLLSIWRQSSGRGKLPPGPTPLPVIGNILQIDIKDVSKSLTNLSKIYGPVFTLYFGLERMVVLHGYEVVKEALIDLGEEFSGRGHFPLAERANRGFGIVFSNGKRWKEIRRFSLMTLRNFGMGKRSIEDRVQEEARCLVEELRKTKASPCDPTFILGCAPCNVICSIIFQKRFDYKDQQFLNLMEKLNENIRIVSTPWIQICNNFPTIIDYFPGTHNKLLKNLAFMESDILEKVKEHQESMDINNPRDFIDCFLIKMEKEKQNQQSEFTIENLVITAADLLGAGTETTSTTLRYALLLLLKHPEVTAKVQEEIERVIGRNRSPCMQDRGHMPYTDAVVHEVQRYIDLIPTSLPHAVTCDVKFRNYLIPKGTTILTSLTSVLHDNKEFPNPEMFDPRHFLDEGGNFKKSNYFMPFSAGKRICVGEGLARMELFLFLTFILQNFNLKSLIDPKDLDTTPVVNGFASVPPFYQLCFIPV

[5] = Oral bioavailability in Wistar rat at 25 mg/kg; assay type: ADME, organism-based; conditions: in vivo
[6] = Drug metabolism in cynomolgus monkey liver microsomes assessed as (2S)-2-amino-5-((2R)-1-(carboxymethylamino)-3-((6S)-2,6-dihydroxy-6-((3S,5R,8R,9R,10R,12R,13R,14R,17S)-12-hydroxy-4,4,8,10,14-pentamethyl-3-((2R,3R,4S,5S,6R)-3,4,5-trihydroxy-6-(hydroxymethyl)tetrahydro-2H-pyran-2-yloxy)hexadecahydro-1H-cyclopenta[a]phenanthren-17-yl)-2-methylheptan-3-ylthio)-1-oxopropan-2-ylamino)-5-oxopentanoic acid formation at 10 uM by LC/MS analysis in presence of 1 uM ketoconazole; assay type: ADME, Macaca fascicularis
Method in brief: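 Cynomolgus monkey liver microsomes (1 mg/ml) with 2 mM GSH, 10 µM Rh2 and 1.0 µM ketoconazole preincubated 10 min before adding 2 mM NADPH; GSH conjugate measured by LC/ion-trap MSn peak area; duplicates.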

Cytochrome P450 2E1 = Cytochrome P450 2E1 (Homo sapiens, UniProt P05181); experiment: Drug metabolism in human recombinant CYP2E1 mediated oxidative metabolism at 10 uM; assay type: ADME; conditions: recombinant enzyme; method in brief: as §1
Sequence of Cytochrome P450 2E1 (P05181 whole entry): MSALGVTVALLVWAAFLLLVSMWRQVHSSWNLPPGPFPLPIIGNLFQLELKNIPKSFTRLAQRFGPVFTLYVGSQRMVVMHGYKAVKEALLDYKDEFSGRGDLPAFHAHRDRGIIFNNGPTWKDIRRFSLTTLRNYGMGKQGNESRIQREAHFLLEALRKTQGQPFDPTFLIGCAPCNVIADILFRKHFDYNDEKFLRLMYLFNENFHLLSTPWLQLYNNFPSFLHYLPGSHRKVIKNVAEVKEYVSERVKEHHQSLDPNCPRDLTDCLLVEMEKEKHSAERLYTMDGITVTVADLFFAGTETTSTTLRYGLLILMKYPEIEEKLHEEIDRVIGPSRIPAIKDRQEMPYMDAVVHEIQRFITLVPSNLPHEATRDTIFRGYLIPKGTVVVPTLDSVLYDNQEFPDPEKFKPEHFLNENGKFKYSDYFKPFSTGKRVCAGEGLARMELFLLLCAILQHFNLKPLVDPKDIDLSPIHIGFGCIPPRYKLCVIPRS

[7] = Oral bioavailability in beagle dog at 8 mg/kg; assay type: ADME, organism-based, Canis lupus familiaris; conditions: in vivo
[8] = Drug excretion in rat bile at 50 mg/kg, po; assay type: ADME, organism-based; set-up: dose 50 mg/kg, route oral; conditions: read-out: Drug excretion
Liver microsome [9] = experiment: Drug metabolism in human liver microsomes assessed as oxidative metabolism at 10 uM in presence of 0.4 uM ticlopidine CYP2B6/CYP2C19 inhibitor; assay type: ADME; method in brief: as §2
Liver microsome [10] = experiment: Drug metabolism in human liver microsomes assessed as oxidative metabolism at 10 uM in presence of 0.1 uM alpha-naphthoflavone CYP1A2 inhibitor; assay type: ADME; method in brief: as §2
Liver microsome [11] = experiment: Drug metabolism in human liver microsomes assessed as oxidative metabolism at 10 uM in presence of 2 uM quinidine CYP2D6 inhibitor; assay type: ADME; method in brief: as §2

SMILES: CC(C)=CCC[C@](C)(O)[C@H]1CC[C@]2(C)[C@@H]1[C@H](O)C[C@@H]1[C@@]3(C)CC[C@H](O[C@@H]4O[C@H](CO)[C@@H](O)[C@H](O)[C@H]4O)C(C)(C)[C@@H]3CC[C@]12C [GINSENOSIDE RH2]
- Drug metabolism (Cytochrome P450 2B6): metabolite_not_detected
- Drug metabolism (Cytochrome P450 1A2): metabolite_not_detected
- Drug excretion [1]: metabolite_not_detected
- Drug metabolism (Liver microsome [2]): metabolite_detected
- Drug metabolism [3]: metabolite_detected
- Drug metabolism (Liver microsome [4]): metabolite_detected
- Drug metabolism (Cytochrome P450 2C9): metabolite_not_detected
- Drug metabolism (Cytochrome P450 2C8): metabolite_not_detected
- Drug metabolism (Cytochrome P450 2C19): metabolite_not_detected
- bioavailability [5]: 28%
- Drug metabolism [6]: metabolite_not_detected
- Drug metabolism (Cytochrome P450 2E1): metabolite_not_detected
- bioavailability [7]: 55%
- dose excreted [8]: < 10%
- Drug metabolism (Liver microsome [9]): metabolite_detected
- Drug metabolism (Liver microsome [10]): metabolite_detected
- Drug metabolism (Liver microsome [11]): metabolite_detected
